Bioassay records: PubChem, several laboratories
Casp6 inh: caspase-6 (human) enzyme inhibition; P55212; purified caspase-6, Z-VEID-R110 cleavage fluorescence; inhibition, % at 12.5 µM; 350,000 compounds, 0.53% hits; AID 686996;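 active = mean inhibition across replicates at least about 35%, with every replicate also reaching that limit, limit read from the data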;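 also: 0% = median of neutral control wells and 100% = no fluorescence left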
Target sequence (P55212 24-179 limits assumed): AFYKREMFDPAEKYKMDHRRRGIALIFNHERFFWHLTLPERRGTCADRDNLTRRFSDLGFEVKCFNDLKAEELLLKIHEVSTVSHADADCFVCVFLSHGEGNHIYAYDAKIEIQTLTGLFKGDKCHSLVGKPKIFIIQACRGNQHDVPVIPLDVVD
Target sequence (P55212 194-293 limits assumed): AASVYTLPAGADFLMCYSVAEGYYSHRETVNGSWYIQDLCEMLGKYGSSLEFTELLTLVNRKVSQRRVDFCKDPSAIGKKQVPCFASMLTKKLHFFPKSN
UCH37 DUB inh: blocks the human deubiquitinase UCH37; Q9Y5K5; AID 588478; inhibition, % (concentration not given with the values); 330,000 compounds, 0.33% hits; purified proteasome/UCH37, Ub-AMC cleavage fluorescence;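 active = mean inhibition over replicate wells above about 20%, limit read from the data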;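 also: 0% = compound-free wells with enzyme and 100% = wells lacking proteasome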
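Reagent: Ub-AMC substrate; assay system: Proteasome-associated human UCH37 deubiquitinase; controls: no-proteasome and no-compound wells; read-out: % inhibition of Ub-AMC cleavage fluorescence; timing: 30 min preincubation with enzyme, 25 min cleavage at room temperature; signal: AMC fluorescence from Ub-AMC cleavage, excitation 355 nm, emission 460 nm; buffer or medium: Tris-HCl pH 7.4 plus ovalbumin, ATP-MgCl2, DTT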
SIRT5 inh: sirtuin-5 (human) deacylase inhibition; 330,000 compounds, 1.1% hits; Purified SirT5, succinyl-peptide AMC, trypsin-coupled fluorescence; Q9NXA8; inhibition, % at 15 µM; AID 652115; in the data active = inhibition above about 15%
Target sequence (Q9NXA8 whole entry, looked up): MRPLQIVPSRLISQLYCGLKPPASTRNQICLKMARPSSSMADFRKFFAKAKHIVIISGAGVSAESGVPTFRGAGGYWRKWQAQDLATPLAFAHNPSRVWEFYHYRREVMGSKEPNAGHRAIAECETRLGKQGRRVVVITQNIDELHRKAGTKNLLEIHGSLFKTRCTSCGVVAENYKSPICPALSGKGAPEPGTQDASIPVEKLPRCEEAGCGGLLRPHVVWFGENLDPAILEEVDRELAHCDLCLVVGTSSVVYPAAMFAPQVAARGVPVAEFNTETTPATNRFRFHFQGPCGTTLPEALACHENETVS
NSD2 HMT inh: NSD2 (human) methyltransferase inhibition; NSD2 peptide methylation, AlphaScreen, 120 min; inhibition, % at 12.5 µM; 310,000 compounds, 0.54% hits; AID 743445; in the data active = inhibition above about 50%
FGF22 binding: shifts melting point of recombinant human FGF22; Q9HCT0; recombinant FGF22 thermal shift, SYPRO orange fluorescence; percent of sucrose octasulfate shift, DMSO zero; activity (Tm shift, normalised), % at 9.99 µM; 340,000 compounds, 1.5% hits;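 active = mean Tm shift, scaled 0 neutral to 100 positive control, at about 1.3% or above, every replicate too, limit read from the data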
Active calls of the source: *; x = no result shown; + = active, no number. In the library only some 2.6% were active in any assay of this set; here they are far more common.

SMILES	Casp6 inh	UCH37 DUB inh	SIRT5 inh	NSD2 HMT inh	FGF22 binding
CN(c1ccc(O)cc1)c1ccc([N+](=O)[O-])c2nonc12	8	x	x	53*	0
C=C1C(=O)OC2CCN3CC=C(COC(=O)C(C)(O)C4(CO4)C1C)C23 (stereo not given)	36*	x	3	x	0
C(=NNC1=NCCCCC1)c1c[nH]c2ccccc12	x	12	x	x	x
CN(C)c1ccc(C=C2C(=O)NC(=O)NC2=O)cc1[N+](=O)[O-]	4	8	2	6	0
COCCCn1c(N)c(C(=O)NCc2ccco2)c2nc3ccccc3nc21	98*	x	x	0	0
O=C(Cc1cccnc1)N1CCCCN2[C@H](CO)[C@@H](c3ccc(C#CC4(O)CCCC4)cc3)[C@H]2C1	-2	x	0	x	-1
CC(C)(C)c1ccc(C(=O)OCC(=O)N2CCC(c3ccccc3)=N2)cc1	1	2	0	x	30*
CCSC1=NN1c1cc(C)nc(N)n1	-3	-1	1	-1	0
C[C@H]1CCCC(=O)CCCC=Cc2cc(O)cc(O)c2C(=O)O1	x	5	x	x	x
COc1cc(C2(C#N)CCN(C)CC2)cc(OC)c1OC	0	2	x	2	43*
Cc1cccc(N2C(=O)/C(=C/c3ccc(N4CCN(C)CC4)o3)C(=O)NC2=S)c1C	17	22*	-1	51*	0
Cc1cc2c(C(C)C)c(O)c(O)c(C=O)c2c(O)c1-c1c(C)cc2c(C(C)C)c(O)c(O)c(C=O)c2c1O	18	x	25*	x	0
COC(=O)[C@@H]1C[C@H]1[C@@H](NP(=O)(c1ccccc1)c1ccccc1)c1ccccc1	-2	1	x	x	0
CC1=NN(c2ccccc2)C(=O)/C1=C/c1c(O)[nH]c(=O)[nH]c1=O	-1	x	7	-1	1.4*
Cn1cnc([N+](=O)[O-])c1Sc1ccc([N+](=O)[O-])cc1	2	11	-1	20	43*
CN(C)C(=O)[C@@H]1[C@@H](CO)[C@@H]2Cn3c(cccc3=O)[C@H]1N2CC1CC1	1	x	4	x	0
CNC(=O)Oc1cc2c(cc1C(C)(C)C)CCC2	1	3	x	1	44*
CC(C)(C)NS(=O)(=O)c1ccc(OCC(=O)N2CCN(Cc3ccccc3)CC2)cc1	-5	1	-2	-4	44*
CN1C(=O)C(Cc2ccc(OCc3ccccc3)cc2)C(=O)N(C)C1=O	1	11	-5	38	0
COC(=O)[C@@H]1[C@@H](CO)[C@@H]2Cn3c(ccc(-c4ccccc4)c3=O)[C@H]1N2CCc1ccccc1	2	x	16*	x	0
C#C[C@@]1(O)CCC2C3CCC4=CC(=NOCC(=O)NC(CCC(N)=O)C(=O)O)CC[C@]4(C)C3CC[C@@]21C (stereo not given in full)	x	0	x	x	x
COc1ccc(N2C(=O)/C(=C/c3ccc(C)o3)C(=O)NC2=S)c(OC)c1	38*	2	8	47	0
COc1ccc(-n2c(C)cc(C(=O)C[N+]34CCN(CC3)CC4)c2C)cc1	-9	2	1	1	43*
N/C(=N\N=C/c1ccc(-c2ccc(O)c(C(=O)O)c2)o1)N[N+](=O)[O-]	x	x	x	121*	x
CC(=O)OC1(c2ccccc2)CCN(C)CC1(C)C (stereo not given)	4	3	15*	-3	0
SMILES	Casp6 inh	UCH37 DUB inh	SIRT5 inh	NSD2 HMT inh	FGF22 binding
CC(C)Oc1ccc(C2C(C#N)=C(N)Oc3c2c(=O)oc2ccccc32)cc1 (stereo not given)	x	-1	x	x	x
CN(C(=O)Oc1cccc2ccccc12)C1C=CCC1 (stereo not given)	2	1	x	4	43*
Cc1cc(/C=C2\C(=O)NC(=O)N(c3ccccc3)C2=O)c(C)n1-c1ccc(C(=O)O)c(Cl)c1	38*	8	-3	7	0
COC(=O)[C@@H]1[C@@H](CO)[C@@H]2Cn3c(ccc(-c4cccc(F)c4)c3=O)[C@H]1N2Cc1cccnc1	-3	x	-12	x	0
COc1cc(O)cc2c1C(=O)OC(C)CCCC(=O)CCCC=C2 (stereo not given)	x	5	x	x	x
O=C(Nc1ccc(Cl)cc1)ON=C(c1ccccc1)c1ccccn1	x	2	x	x	x
N#CC1=C(N)Oc2c(c(=O)oc3ccccc23)C1c1ccc([N+](=O)[O-])o1 (stereo not given)	40*	5	-1	21	43*
CN1C(=O)C(=Cc2ccc(N3CCCCCC3)o2)C(=O)N(C)C1=S	x	15	x	4	x
Cc1ccccc1N1C(=O)NC(=O)/C(=C/c2ccc(N3CCOCC3)o2)C1=O	-6	21*	7	1	0
CCOC(=O)c1c(-n2c(C)cc(C=C3C(=O)NC(=O)NC3=O)c2C)sc2c1CCCC2	x	-64	x	16	x
CN(C)[C@@H]1C(=O)C(C(N)=O)=C(O)[C@@]2(O)C(=O)C3=C(O)c4c(O)cccc4[C@@](C)(O)C3[C@H](O)C12 (stereo not given in full)	45*	-7	36*	x	-1
O=C1NC(=O)N(CCC2=CCCCC2)C(=O)/C1=C/c1cccs1	37*	3	-1	44	0
CCN(CC)C(=O)c1ccc2c(c1)C1C(Cl)C(Sc3ccccc3[N+](=O)[O-])CC1C(C(=O)O)N2 (stereo not given)	x	7	x	22	x
CC1=NN(c2ccccc2)C(=O)/C1=C/c1c(O)[nH]c(=S)[nH]c1=O	x	x	x	10	x
COC(=O)[C@@H]1[C@@H](C(=O)OC)C2(c3ccccc3-c3ccccc32)N(c2ccc(Cl)cc2)N1C#N	0	3	17*	-4	x
COC(=O)C1=C(c2ccc(F)cc2F)C[C@@H]2CC[C@H]1N2C(=O)N1CCCCC1	0	21*	-4	x	0
COC[C@]12CN(C)C3C4[C@H](OC)C1C3([C@@H](OC)C[C@H]2O)[C@@H]1C[C@@]2(O)[C@H](OC(=O)c3ccccc3)[C@@H]1[C@]4(OC(C)=O)[C@@H](O)[C@@H]2OC	x	0	x	x	x
CCc1ccccc1N1C(=O)/C(=C/c2ccc(N3CCN(C)CC3)o2)C(=O)NC1=S	12	16	-3	1	0
CCCCCC(=NO)c1c[nH]c2ccccc12	x	5	x	x	x
CC1(C)CC(=O)CC(C)(C)N1O	-7	x	x	-2	45*
Nc1ccccc1C(=O)OCC(=O)N1CCc2ccccc21	-3	x	-1	-25	x
COC(=O)[C@@H]1[C@@H](CO)[C@@H]2Cn3c(ccc(-c4ccc(OC)cc4)c3=O)[C@H]1N2C(=O)c1ccccc1F	-1	x	-68	x	0
NN=C1C(Cl)=C(Cl)C(Cl)=C1Cl	97*	x	8	4	0
CN1C(=O)NC(=O)/C(=C\c2ccc([N+](=O)[O-])o2)C1=O	x	17	x	+	x
